Assay results from ChEMBL document CHEMBL1152738, “Synthesis and in vitro antitubercular activity of a series of quinoline derivatives” (2009).
≈ marks a conversion by molar mass, not a printed value.

These compounds were tested on Mycobacterium tuberculosis (assay: Antitubercular activity against Mycobacterium tuberculosis H37Rv after 5 days by microplate alamar blue assay). Conditions: 120 h.
Format: functional
In short: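 M. tuberculosis H37Rv (ATCC 27294, rifampin- and isoniazid-susceptible) tested by MABA. Compounds serially diluted directly in Middlebrook 7H9 broth in 96-well plates, which were sealed and incubated at 37 °C for 5 days. A fresh 1:1 Alamar Blue/10% Tween 80 mix was then added and plates were incubated 24 h more. MIC was the lowest concentration preventing the blue-to-pink colour change.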
In the case of `CCN(CC)Cc1cc(Nc2ccnc3cc(Cl)ccc23)ccc1O.Cl`, the MIC is reported as 100 µg/mL. Work on `NCCCNc1ccnc2cc(Cl)ccc12` yielded an MIC of over 100 µg/mL. `NCCCCNc1ccnc2cc(Cl)ccc12` was tested, and the MIC was over 100 µg/mL. `NCCCCCCNc1ccnc2cc(Cl)ccc12` was tested, and the MIC was 25 µg/mL (≈ 90 µM). With `CC(C)NCCNc1ccnc2cc(Cl)ccc12` the MIC was over 100 µg/mL. Work on `ClCCNc1ccnc2cc(Cl)ccc12` yielded an MIC of 12.5 µg/mL (≈ 51.8 µM). In the case of `OCCNc1ccnc2cc(Cl)ccc12`, the MIC is reported as over 100 µg/mL. With `OCCNc1ccnc2ccccc12` the MIC was over 100 µg/mL. `ClCCNc1ccnc2ccccc12` gave an MIC of over 100 µg/mL. With `[N-]=[N+]=Nc1ccnc2cc(Cl)ccc12` the MIC was over 100 µg/mL. `ClCCCNc1ccnc2cc(Cl)ccc12` was tested, and the MIC was 50 µg/mL (≈ 196 µM). `Nc1ccnc2cc(Cl)ccc12` showed an MIC of over 100 µg/mL. For `N#CCCNc1ccnc2cc(Cl)ccc12`, the MIC was over 100 µg/mL. With `CCCNCCNc1ccnc2cc(Cl)ccc12` the MIC was 100 µg/mL (≈ 379 µM). Compound `CCCNc1ccnc2cc(Cl)ccc12` has an MIC of 50 µg/mL (≈ 227 µM). `CC(C)Nc1ccnc2cc(Cl)ccc12` showed an MIC of 50 µg/mL (≈ 227 µM). Compound `CCCCNc1ccnc2cc(Cl)ccc12` has an MIC of 12.5 µg/mL (≈ 53.3 µM). With `OCCCNc1ccnc2cc(Cl)ccc12` the MIC was over 100 µg/mL. For `CC[C@H](CO)Nc1ccnc2cc(Cl)ccc12`, the MIC was over 100 µg/mL. In the case of `CCCCNc1ccnc2ccccc12`, the MIC is reported as 50 µg/mL (≈ 250 µM). Compound `[N-]=[N+]=NCCNc1ccnc2cc(Cl)ccc12` has an MIC of 50 µg/mL (≈ 202 µM). With `NCCCCCCCCNc1ccnc2cc(Cl)ccc12` the MIC was 6.25 µg/mL (≈ 20.4 µM). `NCCCCCCCCCCNc1ccnc2cc(Cl)ccc12` showed an MIC of 3.12 µg/mL (≈ 9.34 µM). In the case of `CCCCNCCNc1ccnc2cc(Cl)ccc12`, the MIC is reported as over 100 µg/mL. Work on `CNCCNc1ccnc2cc(Cl)ccc12` yielded an MIC of over 100 µg/mL. With `Clc1ccc2c(NCCNC3CCCCC3)ccnc2c1` the MIC was 100 µg/mL (≈ 329 µM). Work on `OCCNCCNc1ccnc2cc(Cl)ccc12` yielded an MIC of over 100 µg/mL. `CCC(CCl)Nc1ccnc2cc(Cl)ccc12` (configuration not stated) gave an MIC of 50 µg/mL (≈ 186 µM). Compound `Clc1ccc2c(NCCNCc3ccccc3)ccnc2c1` has an MIC of 50 µg/mL (≈ 160 µM). With `CC[C@@H](CO)Nc1ccnc2cc(Cl)ccc12` the MIC was over 100 µg/mL. `NCCNc1ccnc2cc(Cl)ccc12` was tested, and the MIC was over 100 µg/mL. `CNc1ccnc2cc(Cl)ccc12` was tested, and the MIC was 100 µg/mL (≈ 519 µM). `CCC(CO)Nc1ccnc2cc(Cl)ccc12` (racemic) was tested, and the MIC was over 100 µg/mL. Compound `OC(c1cc(C(F)(F)F)nc2c(C(F)(F)F)cccc12)C1CCCCN1` (configuration not stated) [MEFLOQUINE] has an MIC of 25 µg/mL (≈ 66.1 µM). Compound `COc1cc(NC(C)CCCN)c2ncccc2c1` (configuration not stated) [PRIMAQUINE] has an MIC of 50 µg/mL (≈ 193 µM). With `C=C[C@H]1CN2CC[C@H]1C[C@H]2[C@H](O)c1ccnc2ccc(OC)cc12` [QUININE] the MIC was 100 µg/mL (≈ 308 µM). `Nc1ccnc2ccccc12` [QUINOLIN-4-AMINE] gave an MIC of over 100 µg/mL.
